The source of these data is ChEMBL document CHEMBL1148007, “Synthesis of new S-derivatives of clubbed triazolyl thiazole as anti-Mycobacterium tuberculosis agents” (Bioorg Med Chem, 2007).

Some results are limits rather than exact numbers.

Data set [1] concerns Staphylococcus aureus. As to the kind of experiment: Antibacterial activity against Staphylococcus aureus at 50 to 100 uM after 24 hrs by well diffusion method. The format is functional. An outline of the steps:
(§1)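 Nutrient agar plates with 10 mm wells cut by cork borer; 24-h subcultured bacteria swabbed on. Compounds dissolved in chloroform, 50 to 100 μM added to wells, gentamycin as standard. Incubated 24 h at 24–28 °C; inhibition zone diameter measured and converted to percent inhibition.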
On the technique in general: In agar diffusion tests the substance spreads into inoculated agar from a disc or well.

Data set [2] in a line: Cytotoxicity against Vero-C1008 cells at 6.25 to 50 ug/mL by neutral red uptake assay. Format: cell-based. To be noted: chlorocebus sabaeus. In outline:
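Vero-C-1008 cells exposed to 6.25 to 50 μg/mL compound; viability read by neutral red uptake.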

Data set [3] has as its system Pseudomonas aeruginosa. As to the kind of experiment: Antibacterial activity against Pseudomonas aeruginosa at 50 to 100 uM after 24 hrs by well diffusion method. Format: functional. In outline: as §1
Data set [4] has as its system Escherichia coli. As to the kind of experiment: Antibacterial activity against Escherichia coli at 50 to 100 uM after 24 hrs by well diffusion method. The format is functional. In outline:
as §1

Data set [5] has as its system Mycobacterium tuberculosis. As to the kind of experiment: Antitubercular activity against Mycobacterium tuberculosis H37Rv by MABA assay. The format is functional. An outline of the steps: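 Actives re-tested at lower concentrations against H37Rv (ATCC 27294) in BACTEC 12B medium by Microplate Alamar Blue Assay. MIC taken as lowest concentration giving […] fluorescence reduction versus controls; rifampin reference.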
(In general: Resazurin is reduced to fluorescent resorufin, in cell work by metabolically active cells.)

For data set [6], the system named is Salmonella typhi. As to the kind of experiment: Antibacterial activity against Salmonella typhi at 50 to 100 uM after 24 hrs by well diffusion method. The format is functional, Salmonella enterica subsp. enterica serovar Typhi. Further details: unit not given here. In outline:
as §1

One may read the MIC as the smallest concentration in the dilution series that meets the test's criterion for growth inhibition. Consider `Nn1c(S)nnc1Cc1csc(NCCC(=O)O)n1`, for which the inhibition zone amounted to 25 mm in data set [1], 22 mm in data set [3] and 20 mm in data set [4]. Further, in data set [2], the Activity result is listed as “Non-toxic”. Also, the minimum inhibitory concentration (MIC) in data set [5] is under 6.25 µg/mL. The Inhibition in data set [6] is reported as 16.

Take `COC(=O)CSc1nnc(Cc2csc(NC(=O)c3ccccc3)n2)n1NC(=O)c1ccc(Cl)cc1`: the figures for the inhibition zone in data set [1], in data set [3] and in data set [4] were 22 mm, 22 mm and 20 mm, respectively. In addition, in data set [2], the Activity result is given as “Non-toxic”. The compound also returned an MIC in data set [5] of under 6.25 µg/mL. Besides, the Inhibition in data set [6] is listed as 16.

For `O=C(CCl)NNC(=O)CSc1nnc(Cc2csc(NC(=O)CCl)n2)n1NC(=O)c1cccc([N+](=O)[O-])c1`, the inhibition zone in data set [1] was determined as 14 mm; in data set [3] it was 16 mm; in data set [4], 12 mm. For the same compound, the Activity result in data set [2] is “Non-toxic”. Further, in data set [5], the MIC is under 6.25 µg/mL. This compound registered an Inhibition in data set [6] of 18.

Consider `COC(=O)CSc1nnc(Cc2csc(NC(=O)CCl)n2)n1NC(=O)c1cccc([N+](=O)[O-])c1`, for which the inhibition zone in data set [1] is 26 mm; in data set [3], 24 mm; in data set [4], 20 mm. Besides, the Activity entry in data set [2] is recorded as “Non-toxic”. Also, in data set [5], the MIC is under 6.25 µg/mL. Also, the Inhibition in data set [6] was 20.

`COC(=O)CSc1nnc(Cc2csc(NC(=O)c3ccccc3)n2)n1NC(=O)c1cccc([N+](=O)[O-])c1`: the inhibition zone is 22 mm in data set [1], 11 mm in data set [3] and 24 mm in data set [4]. The Activity entry in data set [2] is on record as “Non-toxic”. In addition, the MIC in data set [5] was under 6.25 µg/mL. In data set [6], this compound yielded an Inhibition of 24.

Consider `NNC(=O)CSc1nnc(Cc2csc(NCCC(=O)O)n2)n1NC(=O)c1cccc([N+](=O)[O-])c1`, for which the inhibition zone in data set [1] came to 24 mm; in data set [3] it was 28 mm; in data set [4] it was 16 mm. In data set [2], the Activity result was “Non-toxic”. In data set [5], the MIC was under 6.25 µg/mL. The same compound showed an Inhibition in data set [6] of 21.

On to `O=C(CSc1nnc(Cc2csc(NC(=O)c3ccccc3)n2)n1NC(=O)c1cccc([N+](=O)[O-])c1)NNC(=O)c1ccccc1`, for which the inhibition zone in data set [1] came to 18 mm; in data set [3], 12 mm; in data set [4], 14 mm. Also, the Activity result in data set [2] is reported as “Non-toxic”. The compound further returned an MIC in data set [5] of under 6.25 µg/mL. The compound further had an Inhibition in data set [6] of 12.

On to `COC(=O)CSc1nnc(Cc2csc(NC(C)=O)n2)n1NC(=O)c1ccc(Cl)cc1`, for which the inhibition zone worked out at 20 mm in data set [1], 16 mm in data set [3] and 10 mm in data set [4]. In addition, in data set [2], the Activity result was “Non-toxic”. The MIC in data set [5] was under 6.25 µg/mL. The Inhibition in data set [6] worked out at 10.

Consider `O=C(CCl)NNC(=O)CSc1nnc(Cc2csc(NC(=O)c3ccccc3)n2)n1NC(=O)c1cccc([N+](=O)[O-])c1`, for which the inhibition zone is 14 mm in data set [1], 11 mm in data set [3] and 18 mm in data set [4]. Besides, the Activity entry in data set [2] was “Non-toxic”. The MIC in data set [5] is under 6.25 µg/mL. Moreover, the Inhibition in data set [6] was found to be 12.

Take `O=C(CCl)NNC(=O)CSc1nnc(Cc2csc(NC(=O)c3ccccc3)n2)n1NC(=O)c1ccc(Cl)cc1`: the inhibition zone in data set [1] was 26 mm; in data set [3], 23 mm; in data set [4] it was 19 mm. For the same compound, the Activity entry in data set [2] was “Non-toxic”. Besides, the MIC in data set [5] is under 6.25 µg/mL. Further, in data set [6], the Inhibition is listed as 22.

`CC(=O)NNC(=O)CSc1nnc(Cc2csc(NC(=O)CCl)n2)n1NC(=O)c1cccc([N+](=O)[O-])c1`: the figures for the inhibition zone in data set [1], in data set [3] and in data set [4] were 27 mm, 24 mm and 18 mm, respectively. Besides, in data set [2], the Activity entry is “Non-toxic”. The compound further showed an MIC in data set [5] of under 6.25 µg/mL. The compound also came in with an Inhibition in data set [6] of 24.

Regarding `Nn1c(S)nnc1CSc1nnc(Cc2csc(NC(=O)CCl)n2)n1NC(=O)c1cccc([N+](=O)[O-])c1`, the inhibition zone was determined as 20 mm in data set [1], 26 mm in data set [3] and 18 mm in data set [4]. For the same compound, the Activity result in data set [2] is “Non-toxic”. The MIC in data set [5] was under 6.25 µg/mL. In data set [6], this compound displayed an Inhibition of 21.

Turning to `Nn1c(S)nnc1CSc1nnc(Cc2csc(NCCC(=O)O)n2)n1NC(=O)c1cccc([N+](=O)[O-])c1`, the inhibition zone was determined as 26 mm in data set [1], 28 mm in data set [3] and 17 mm in data set [4]. In data set [2], the Activity result is “Non-toxic”. Further, the MIC in data set [5] is under 6.25 µg/mL. In data set [6], this compound showed an Inhibition of 18.

On to `CC(=O)NNC(=O)CSc1nnc(Cc2csc(NC(C)=O)n2)n1NC(=O)c1ccc(Cl)cc1`, for which the inhibition zone in data set [1] turned out to be 27 mm; in data set [3], 19 mm; in data set [4], 20 mm. Moreover, the Activity result in data set [2] is “Non-toxic”. Further, the minimal inhibitory concentration (MIC) in data set [5] was under 6.25 µg/mL. For the same compound, the Inhibition in data set [6] came out at 23.

For the compound `O=C(Nc1nc(Cc2nnc(SCSc3nnc(Cc4csc(NC(=O)c5ccccc5)n4)n3NC(=O)c3ccc(Cl)cc3)n2NC(=O)c2ccc(Cl)cc2)cs1)c1ccccc1`, the inhibition zone in data set [1] came to 29 mm; in data set [3], 27 mm; in data set [4], 20 mm. Further, in data set [2], the Activity entry is reported as “Non-toxic”. In addition, the MIC in data set [5] was under 6.25 µg/mL. In data set [6], this compound gave an Inhibition of 12.

For the compound `O=C(CCl)Nc1nc(Cc2nnc(SCSc3nnc(Cc4csc(NC(=O)CCl)n4)n3NC(=O)c3cccc([N+](=O)[O-])c3)n2NC(=O)c2cccc([N+](=O)[O-])c2)cs1`, the results for the inhibition zone in data set [1], in data set [3] and in data set [4] were 18 mm, 30 mm and 27 mm, respectively. Moreover, in data set [2], the Activity result is “Non-toxic”. The compound also displayed an MIC in data set [5] of under 6.25 µg/mL. In data set [6], this compound returned an Inhibition of 24.

Regarding `O=C(CSc1nnc(Cc2csc(NC(=O)CCl)n2)n1NC(=O)c1cccc([N+](=O)[O-])c1)NNC(=O)c1ccccc1`, the inhibition zone in data set [1] is 21 mm; in data set [3] it was 18 mm; in data set [4], 10 mm. For the same compound, in data set [2], the Activity entry is “Non-toxic”. Moreover, in data set [5], the MIC was under 6.25 µg/mL. Further, the Inhibition in data set [6] is on record as 18.

As for `CC(=O)NNC(=O)CSc1nnc(Cc2csc(NCCC(=O)O)n2)n1NC(=O)c1cccc([N+](=O)[O-])c1`, the inhibition zone in data set [1] was 24 mm; in data set [3], 10 mm; in data set [4], 14 mm. Moreover, the Activity result in data set [2] is recorded as “Non-toxic”. The same compound returned an MIC in data set [5] of under 6.25 µg/mL. Also, the Inhibition in data set [6] is on record as 14.

In the case of `CC(=O)Nc1nc(Cc2nnc(SCc3nnc(S)n3N)n2NC(=O)c2cccc([N+](=O)[O-])c2)cs1`, the results for the inhibition zone in data set [1], in data set [3] and in data set [4] were 18 mm, 13 mm and 21 mm, respectively. In addition, the Activity entry in data set [2] is “Non-toxic”. The MIC in data set [5] is under 6.25 µg/mL. The same compound returned an Inhibition in data set [6] of 18.

`COC(=O)CSc1nnc(Cc2csc(NC(=O)CCl)n2)n1NC(=O)c1ccc(Cl)cc1`: the inhibition zone was found to be 18 mm in data set [1], 16 mm in data set [3] and 10 mm in data set [4]. Besides, the Activity entry in data set [2] was “Non-toxic”. The same compound gave an MIC in data set [5] of under 6.25 µg/mL. Besides, the Inhibition in data set [6] stood at 12.

With `O=C(O)CCNc1nc(Cc2nnc(SCC(=O)NNC(=O)c3ccccc3)n2NC(=O)c2ccc(Cl)cc2)cs1`, the inhibition zone in data set [1] was determined as 18 mm; in data set [3] it was 25 mm; in data set [4], 19 mm. Also, the Activity result in data set [2] is on record as “Non-toxic”. The same compound came in with an MIC in data set [5] of under 6.25 µg/mL. Moreover, in data set [6], the Inhibition stood at 23.

Regarding `CC(=O)NNC(=O)CSc1nnc(Cc2csc(NC(C)=O)n2)n1NC(=O)c1cccc([N+](=O)[O-])c1`, the inhibition zone was determined as 33 mm in data set [1], 34 mm in data set [3] and 30 mm in data set [4]. The Activity result in data set [2] was “Non-toxic”. This compound also came in with a minimum inhibitory concentration (MIC) in data set [5] of under 6.25 µg/mL. The compound further returned an Inhibition in data set [6] of 29.

As for `O=C(O)CCNc1nc(Cc2nnc(SCC(=O)NNC(=O)c3ccccc3)n2NC(=O)c2cccc([N+](=O)[O-])c2)cs1`, the inhibition zone in data set [1] was 12 mm; in data set [3], 10 mm; in data set [4] it was 10 mm. Besides, the Activity entry in data set [2] is recorded as “Non-toxic”. In addition, the MIC in data set [5] was under 6.25 µg/mL. This compound displayed an Inhibition in data set [6] of 14.

Consider `COC(=O)CSc1nnc(Cc2csc(NCCC(=O)O)n2)n1NC(=O)c1ccc(Cl)cc1`, for which the figures for the inhibition zone in data set [1], in data set [3] and in data set [4] were 26 mm, 24 mm and 22 mm, respectively. Besides, the Activity entry in data set [2] is listed as “Non-toxic”. Also, in data set [5], the MIC is under 6.25 µg/mL. Also, in data set [6], the Inhibition was 18.

Turning to `O=C(Nc1nc(Cc2nnc(SCSc3nnc(Cc4csc(NC(=O)c5ccccc5)n4)n3NC(=O)c3cccc([N+](=O)[O-])c3)n2NC(=O)c2cccc([N+](=O)[O-])c2)cs1)c1ccccc1`, the inhibition zone was found to be 26 mm in data set [1], 24 mm in data set [3] and 24 mm in data set [4]. Further, the Activity entry in data set [2] is reported as “Non-toxic”. In data set [5], this compound showed a minimum inhibitory concentration (MIC) of under 6.25 µg/mL. The Inhibition in data set [6] is 19.

For `NNC(=O)CSc1nnc(Cc2csc(NCCC(=O)O)n2)n1NC(=O)c1ccc(Cl)cc1`, the inhibition zone in data set [1] stood at 23 mm; in data set [3], 26 mm; in data set [4], 18 mm. In data set [2], the Activity entry is recorded as “Non-toxic”. Besides, the MIC in data set [5] was under 6.25 µg/mL. This compound also had an Inhibition in data set [6] of 22.
